In brackets after ≈: the same amount, converted by molar mass. One block for each molecule: values may come before it.
Assays:
[1] = Solubility was determined with phosphate buffer (0.10M, 5 mL).; assay type: physicochemical; settings: read-out: Solubility in water
Summary of the method: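 Solid compound (70 mg) was agitated in 0.10 M phosphate buffer (5.0 mL) for 20 h. Undissolved solid was filtered off on sintered glass, and the dissolved concentration was determined by UV absorbance.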

HeLa [2] = experiment: Concentration required to cause microscopically visible change or disruption in about 50% of Hela cell sheet.; assay type: functional, cell-based; settings: Homo sapiens
Summary of the method: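 Uninfected HeLa cell sheets were exposed to a range of compound concentrations and checked microscopically for morphological change. The value is the concentration causing visible change or disruption in about 50% of the cell sheet.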

HeLa [3] = experiment: Inhibition of cytopathogenicity of herpes simplex type 1 virus (HSV-1)(KOS) in Hela cell culture.; assay type: functional, cell-based; settings: Homo sapiens
HeLa [4] = experiment: Inhibition of cytopathogenicity of herpes simplex type 2 virus([…] in Hela cell culture; assay type: functional, cell-based; settings: Homo sapiens
HeLa [5] = experiment: Inhibition of cytopathogenicity of Varicella-Zoster virus(VZV)(YS) in Hela cell culture; Not active up to 128 ug/mL.; assay type: functional, cell-based, Homo sapiens
HeLa [6] = experiment: Inhibition of cytopathogenicity of Varicella-Zoster virus(VZV)(YS) in Hela cell culture.; assay type: functional, cell-based; settings: Homo sapiens
HeLa [7] = experiment: Inhibition of cytopathogenicity of herpes simplex type 2 virus([…] in Hela cell culture; Not active up to 128 ug/mL.; assay type: functional, cell-based, Homo sapiens
MT4 [8] = experiment: Concentration required to reduce the number of viable uninfected cells by 50%; assay type: functional, cell-based; settings: Homo sapiens
Summary of the method: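 Uninfected MT4 cells were used for the toxicity arm of the anti-HIV-1 cell-protection assay. The value is the concentration reducing the number of viable uninfected cells by 50%. […]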

MT4 [9] = experiment: Inhibitory Effect against HIV-1 (IIIB) in MT4 cells; settings: Homo sapiens
MT4 [10] = experiment: Inhibitory Effect against HIV-1 (IIIB) in MT4 cells; Not active up to 128 ug/mL.; settings: Homo sapiens

Compound: Nc1ncnc2c1ncn2COCCP(=O)(O)O[C@H]1[C@H](O)[C@H](n2cnc3c(N)ncnc32)O[C@@H]1CO
solubility [1]: 2460 µg/mL (≈ 4710 µM)
IC50 (HeLa [2]): 346 µg/mL (≈ 662 µM)
IC50 (HeLa [3]; read-out: IC50): 8.97 µg/mL (≈ 17.2 µM)
IC50 (HeLa [4]): 16.3 µg/mL (≈ 31.2 µM)
IC50 (HeLa [5]): Not Active

Compound: CCOP(=O)(O)CCOCn1cnc2c(N)ncnc21.N
IC50 (HeLa [2]; read-out: IC50): 176 µg/mL
IC50 (HeLa [3]; read-out: IC50): 11.3 µg/mL
IC50 (HeLa [4]): 13.8 µg/mL
IC50 (HeLa [6]): 25 µg/mL

Compound: Nc1ncnc2c1ncn2[C@@H]1O[C@H](CO)[C@@H](O)[C@H]1O [ADENOSINE]
solubility [1]: 400 µg/mL (≈ 1500 µM)
IC50 (HeLa [2]): 98.8 µg/mL (≈ 370 µM)
IC50 (HeLa [3]): 10.8 µg/mL (≈ 40.4 µM)
IC50 (HeLa [7]): Not Active
IC50 (HeLa [5]): Not Active

Compound: Nc1nc2c(ncn2COCCO)c(=O)[nH]1 [ACYCLOVIR]
IC50 (HeLa [2]; read-out: IC50): 250 µg/mL (≈ 1110 µM)
IC50 (HeLa [3]; read-out: IC50): 0.1 µg/mL (≈ 0.444 µM)
IC50 (HeLa [4]): 0.23 µg/mL (≈ 1.02 µM)

Compound: Cc1cn([C@H]2C[C@H](N=[N+]=[N-])[C@@H](CO)O2)c(=O)[nH]c1=O [ZIDOVUDINE]
IC50 (MT4 [8]): 57.3 µg/mL (≈ 214 µM)
IC50 (MT4 [9]): 0.02 µg/mL (≈ 0.0748 µM)

Compound: Cc1cn([C@H]2C=C[C@@H](CP(=O)(O)O)O2)c(=O)[nH]c1=O
IC50 (MT4 [8]): 196 µg/mL (≈ 679 µM)
IC50 (MT4 [10]): Not Active

Compound: Cc1cn([C@H]2C[C@H](C#N)[C@@H](CP(=O)(O)O)O2)c(=O)[nH]c1=O
IC50 (MT4 [8]): 69.9 µg/mL (≈ 222 µM)
IC50 (MT4 [10]): Not Active

Compound: Cc1cn([C@H]2CC[C@@H](CP(=O)(O)O)O2)c(=O)[nH]c1=O
IC50 (MT4 [8]): 128 µg/mL (≈ 443 µM)
IC50 (MT4 [9]): 23.5 µg/mL (≈ 81 µM)

Compound: COC(=O)[C@H](C)NP(=O)(C[C@H]1O[C@@H](n2cc(C)c(=O)[nH]c2=O)C[C@@H]1F)O[C@H]1C[C@H](n2cc(C)c(=O)[nH]c2=O)O[C@@H]1CO (some centres undefined)
solubility [1]: 8790 µg/mL (≈ 14200 µM)
IC50 (MT4 [8]): 180 µg/mL (≈ 292 µM)
IC50 (MT4 [9]): 0.34 µg/mL (≈ 0.551 µM)

Compound: Cc1cn([C@H]2C[C@H](N=[N+]=[N-])[C@@H](CP(=O)(O)O)O2)c(N)nc1=O
IC50 (MT4 [8]): 58.6 µg/mL (≈ 178 µM)
IC50 (MT4 [10]): Not Active

Compound: Nc1ncnc2c1ncn2COCCO
solubility [1]: 1950 µg/mL (≈ 9320 µM)
IC50 (HeLa [2]; read-out: IC50): 266 µg/mL (≈ 1270 µM)
IC50 (HeLa [3]; read-out: IC50): 4.43 µg/mL (≈ 21.2 µM)
IC50 (HeLa [4]): 8.26 µg/mL (≈ 39.5 µM)
IC50 (HeLa [6]): 6.5 µg/mL (≈ 31.1 µM)

More lines, main results first:

IC50 (HeLa [2]; read-out: IC50): 168 µg/mL
IC50 (HeLa [3]; read-out: IC50): 0.67 µg/mL
IC50 (HeLa [4]): 1.25 µg/mL
IC50 (HeLa [6]): 2.86 µg/mL
Compound: Nc1ncnc2c1ncn2COCCP(=O)(O)O.Nc1ncnc2c1ncn2[C@@H]1O[C@H](CO)[C@@H](O)[C@@H]1O

solubility [1]: 8250 µg/mL (≈ 13600 µM)
IC50 (HeLa [2]; read-out: IC50): 215 µg/mL (≈ 355 µM)
IC50 (HeLa [3]; read-out: IC50): 0.38 µg/mL (≈ 0.625 µM)
IC50 (HeLa [4]): 0.88 µg/mL (≈ 1.45 µM)
IC50 (HeLa [6]): 4.82 µg/mL (≈ 7.93 µM)
Compound: COC(=O)C(C)NP(=O)(CCOCn1cnc2c(N)ncnc21)O[C@H]1[C@H](O)[C@H](n2cnc3c(N)ncnc32)O[C@@H]1CO (some centres undefined)

solubility [1]: 3240 µg/mL (≈ 5830 µM)
Compound: Cc1cn([C@H]2C[C@H](N=[N+]=[N-])[C@@H](CP(=O)(O)O[C@H]3C[C@H](n4cc(C)c(=O)[nH]c4=O)O[C@@H]3CO)O2)c(=O)[nH]c1=O
IC50 (MT4 [8]): 99.5 µg/mL (≈ 179 µM)
IC50 (MT4 [9]): 1.92 µg/mL (≈ 3.46 µM)

solubility [1]: 3980 µg/mL (≈ 7480 µM)
Compound: Cc1cn([C@H]2C[C@H](OP(=O)(O)C[C@H]3O[C@@H](n4cc(C)c(=O)[nH]c4=O)C[C@@H]3F)[C@@H](CO)O2)c(=O)[nH]c1=O
IC50 (MT4 [8]): 79 µg/mL (≈ 148 µM)
IC50 (MT4 [9]): 3.04 µg/mL (≈ 5.71 µM)

solubility [1]: 9200 µg/mL (≈ 14400 µM)
Compound: COC(=O)[C@@H](C)NP(=O)(C[C@H]1O[C@@H](n2cc(C)c(=O)[nH]c2=O)C[C@@H]1N=[N+]=[N-])O[C@H]1C[C@H](n2cc(C)c(=O)[nH]c2=O)O[C@@H]1CO (some centres undefined)
IC50 (MT4 [8]): 458 µg/mL (≈ 714 µM)
IC50 (MT4 [9]): 0.76 µg/mL (≈ 1.19 µM)

solubility [1]: 8920 µg/mL (≈ 14400 µM)
Compound: COC(=O)[C@@H](C)NP(=O)(C[C@H]1O[C@@H](n2cc(C)c(=O)[nH]c2=O)C[C@@H]1F)O[C@H]1C[C@H](n2cc(C)c(=O)[nH]c2=O)O[C@@H]1CO (some centres undefined)
IC50 (MT4 [8]): 462 µg/mL (≈ 748 µM)
IC50 (MT4 [9]): 0.5 µg/mL (≈ 0.81 µM)

solubility [1]: 13600 µg/mL (≈ 49900 µM)
IC50 (HeLa [2]; read-out: IC50): 215 µg/mL (≈ 787 µM)
IC50 (HeLa [3]; read-out: IC50): 3.98 µg/mL (≈ 14.6 µM)
IC50 (HeLa [4]): 5.86 µg/mL (≈ 21.5 µM)
IC50 (HeLa [6]): 16 µg/mL (≈ 58.6 µM)
Compound: Nc1ncnc2c1ncn2COCCP(=O)(O)O

solubility [1]: 9130 µg/mL (≈ 14300 µM)
Compound: COC(=O)[C@H](C)NP(=O)(C[C@H]1O[C@@H](n2cc(C)c(=O)[nH]c2=O)C[C@@H]1N=[N+]=[N-])O[C@H]1C[C@H](n2cc(C)c(=O)[nH]c2=O)O[C@@H]1CO (some centres undefined)
IC50 (MT4 [8]): 200 µg/mL (≈ 312 µM)
IC50 (MT4 [9]): 0.61 µg/mL (≈ 0.952 µM)

solubility [1]: 12300 µg/mL (≈ 39800 µM)
Compound: Cc1cn([C@H]2C[C@H](F)[C@@H](CP(=O)(O)O)O2)c(=O)[nH]c1=O
IC50 (MT4 [8]): 98.7 µg/mL (≈ 320 µM)
IC50 (MT4 [9]): 11.8 µg/mL (≈ 38.3 µM)

solubility [1]: 11200 µg/mL (≈ 33700 µM)
Compound: Cc1cn([C@H]2C[C@H](N=[N+]=[N-])[C@@H](CP(=O)(O)O)O2)c(=O)[nH]c1=O
IC50 (MT4 [8]): 115 µg/mL (≈ 346 µM)
IC50 (MT4 [9]): 7.68 µg/mL (≈ 23.2 µM)

IC50 (HeLa [2]; read-out: IC50): 235 µg/mL
IC50 (HeLa [3]; read-out: IC50): 0.15 µg/mL
IC50 (HeLa [4]): 0.38 µg/mL
IC50 (HeLa [6]): 0.18 µg/mL
Compound: Nc1ncnc2c1ncn2COCCO.Nc1ncnc2c1ncn2COCCP(=O)(O)O

Source: ChEMBL document CHEMBL1128665, “Design, synthesis, and structure-activity relationship of novel dinucleotide analogs as agents against herpes and human immunodeficiency viruses” (J Med Chem, 1995)
